Reference: ChEMBL document CHEMBL1127616, “Synthesis, structural characterization, and antitumor properties of a novel class of large-ring platinum(II) chelate complexes incorporating the cis-1,4-diaminocyclohexane ligand in a unique locked boat conformation” (J Med Chem, 1994)

Experiments:
Assay type in all cases: functional, organism-based
L1210 [1] = assay: Tested for the ratio of treated and control against solid tumor murine L1210 leukemia 10 mg/kg per injection in experiment 2; T/C; settings: Mus musculus
Procedure, shortened: (§1)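 Murine leukemia life span assay in CD2F1 (Balb/c × DBA/2F1) mice, 18–22 g, randomized, with IP tumor cell inoculation on day 0. Depending on the model, the inoculum was 1 × 10^4 cells with IP dosing on days 3, 7 and 11, or 1 × 10^6 cells with IP dosing on days 1, 5 and 9. Drug was given in 0.9% saline, mg/kg per injection, by average cage weight. Read-outs were median day of death and %T/C. Mice alive 60 days after treatment counted as cured and were excluded.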

L1210 [2] = assay: Tested for median life span against solid tumor L1210 Pt-resistant leukemia at 6.0 mg/kg per injection; settings: Mus musculus
Procedure, shortened: (§2)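 CD2F1 mice weighing 18–22 g were inoculated IP with leukemia cells on day 0. Compounds in 0.9% saline were given IP in three injections, dosed by average cage weight, over a dose range from toxic to ineffective. Median life span was recorded, with cause of death assessed at necropsy and 60-day survivors counted as cured.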

Mus musculus [3] = assay: Tested for in vivo weight change against murine P388 Pt-resistant leukemia at the dose of 10 mg/kg per injection
Procedure, shortened: (§3)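 Leukemia life-span assays used CD2F1 (Balb/c × DBA/2F1) mice weighing 18–22 g. Cells were inoculated IP on day 0, and compounds in 0.9% saline were given IP, dosed by average cage weight. Weight change is the difference in mean group weight between the last and first treatment days.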

L1210 [4] = assay: Tested for median life span against solid tumor L1210 Pt-resistant leukemia at 4.0 mg/kg per injection in experiment 1; settings: Mus musculus; procedure, shortened: as §2
Mus musculus [5] = assay: Tested for median life span against solid tumor P388 leukemia at 5.0 mg/kg per injection; procedure, shortened: as §1
L1210 [6] = assay: Tested for in vivo weight change against murine L1210 Pt-resistant leukemia at the dose of 10 mg/kg per injection in experiment 2; settings: Mus musculus; procedure, shortened: as §3
L1210 [7] = assay: Tested for the ratio of treated and control against solid tumor murine L1210 Pt-resistant leukemia 10 mg/kg per injection in experiment 2; T/C; settings: Mus musculus; procedure, shortened: as §1
L1210 [8] = assay: Tested for the ratio of treated and control against solid tumor murine L1210 Pt-resistant leukemia 4.0 mg/kg per injection in experiment 1; T/C; settings: Mus musculus; procedure, shortened: as §1
L1210 [9] = assay: Tested for median life span against solid tumor L1210 Pt-resistant leukemia at 5.0 mg/kg per injection in experiment 2; settings: Mus musculus; procedure, shortened: as §2
Mus musculus [10] = assay: Tested for in vivo weight change against murine P388 leukemia at the dose of 10 mg/kg per injection; procedure, shortened: as §3
Mus musculus [11] = assay: Tested for net cell kill tumor burden reduction during therapy at the dose 9.0 mg/kg in B16 melanoma; set-up: dose 9 mg/kg
Procedure, shortened: (§4)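 Solid tumor growth delay assay; B16 melanoma and M5076 sarcoma were run in B6C3F1 (C57BL/6 × C3HF1) mice of 18–22 g. Tumor fragments were implanted SC on day 0, then drug in 0.9% saline was given IP on days 1, 5, 9 or days 3, 7, 11, mg/kg per injection. T − C is the difference in days for treated and control tumors to reach 750 mg. Net log cell kill is tumor burden reduction during therapy. Cured mice were excluded.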

Mus musculus [12] = assay: Tested for median life span against solid tumor P388 leukemia at 5.0 mg/kg per injection; T/C; procedure, shortened: as §1
Mus musculus [13] = assay: Tested for the ratio of number of survivors / total number after 60 days at the dose of 5.0 mg/kg per injection against murine P388 Pt-resistant leukemia
Procedure, shortened: (§5)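 CD2F1 (Balb/c × DBA/2F1) mice, 18–22 g, randomized and inoculated IP with counted leukemia cells on day 0, then re-randomized. Three IP treatments, dissolved in 0.9% saline and dosed on average cage weight, with dose in mg/kg per injection across a full toxic-to-ineffective range. Median life span and %T/C were recorded. Survivors at 60 days were counted as cured and excluded from %T/C.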

Mus musculus [14] = assay: Tested for median life span against solid tumor P388 Pt-resistant leukemia at 5.0 mg/kg per injection; procedure, shortened: as §1
L1210 [15] = assay: Tested for median life span against solid tumor L1210 leukemia at 5.0 mg/kg per injection in experiment 2; settings: Mus musculus; procedure, shortened: as §2
Mus musculus [16] = assay: tested for in vivo weight change against murine M5076 sarcoma at the dose of 9.0 mg/kg per injection
Procedure, shortened: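 Host weight change in the SC M5076 sarcoma growth delay test in B6C3F1 mice. Drug was given IP in 0.9% saline, mg/kg per injection. Weight change is the maximum treatment-related weight loss.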

L1210 [17] = assay: Tested for in vivo weight change against murine L1210 leukemia at the dose of 6.0 mg/kg per injection in experiment 1; settings: Mus musculus; procedure, shortened: as §3
Mus musculus [18] = assay: Tested for median life span against solid tumor P388 Pt-resistant leukemia at 2.3 mg/kg per injection; procedure, shortened: as §5
Mus musculus [19] = assay: Tested for in vivo weight change against murine P388 leukemia at the dose of 2.3 mg/kg per injection in experiment 2; procedure, shortened: as §3
L1210 [20] = assay: Tested for in vivo weight change against murine L1210 leukemia at the dose of 3.0 mg/kg per injection in experiment 1; settings: Mus musculus; procedure, shortened: as §3
Mus musculus [21] = assay: Tested for the ratio of treated and control tumor to reach 750 mg against murine solid tumor M5076 sarcoma 4.0 mg/kg per injection; procedure, shortened: as §4
L1210 [22] = assay: Tested for the ratio of treated and control against solid tumor murine L1210 leukemia 3.0 mg/kg per injection in experiment 1; T/C; settings: Mus musculus; procedure, shortened: as §1
Colon carcinoma cell = assay: Tested for net cell kill tumor burden reduction during therapy at the dose 2.5 mg/kg in colon carcinoma; set-up: dose 2.5 mg/kg; settings: Mus musculus
L1210 [23] = assay: Tested for the ratio of treated and control against solid tumor murine L1210 leukemia 1.6 mg/kg per injection in experiment 2; T/C; settings: Mus musculus; procedure, shortened: as §1
Mus musculus [24] = assay: Tested for in vivo weight change against murine B16 melanoma at the dose of 4.0 mg/kg per injection
Procedure, shortened: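 B6C3F1 (C57BL/6 × C3HF1) mice weighing 18–22 g received trocar tumor fragments SC on day 0. Compounds in 0.9% saline were given IP on a three-injection schedule, dosed by average cage weight. Weight change is the maximum treatment-related weight loss during the growth-delay assay.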

Mus musculus [25] = assay: Tested for in vivo weight change against murine colon carcinoma at the dose of 2.5 mg/kg per injection
Mus musculus [26] = assay: Tested for the ratio of treated and control tumor to reach 750 mg against murine solid tumor colon carcinoma 2.5 mg/kg per injection
L1210 [27] = assay: Tested for in vivo weight change against murine L1210 leukemia at the dose of 1.5 mg/kg per injection in experiment 1; settings: Mus musculus; procedure, shortened: as §3
L1210 [28] = assay: Tested for the ratio of treated and control against solid tumor murine L1210 leukemia 1.5 mg/kg per injection in experiment 1; T/C; settings: Mus musculus; procedure, shortened: as §1
L1210 [29] = assay: Tested for median life span against solid tumor L1210 leukemia at 1.6 mg/kg per injection in experiment 2; settings: Mus musculus; procedure, shortened: as §2
Mus musculus [30] = assay: Tested for the ratio of treated and control against solid tumor murine P388 leukemia 2.3 mg/kg per injection in experiment 2; T/C; procedure, shortened: as §1
Mus musculus [31] = assay: Tested for in vivo weight change against murine P388Pt-resistant leukemia at the dose of 3.7 mg/kg per injection; procedure, shortened: as §3
Mus musculus [32] = assay: Tested for the ratio of number of survivors / total number after 60 days at the dose of 2.3 mg/kg per injection against murine leukemia P388 experiment 2; procedure, shortened: as §5
L1210 [33] = assay: Tested for the ratio of treated and control against solid tumor murine L1210 Pt-resistant leukemia 3.0 mg/kg per injection in experiment 1;T/C; settings: Mus musculus; procedure, shortened: as §1

Work on CISPLATIN yielded a Ratio (L1210 [1]) of 199%, an MLS (L1210 [2]) of 12 days and a Weight change (Mus musculus [3]) of -5.9 g. The MLS (L1210 [4]) was 11.1 days, the MLS (Mus musculus [5]) was 29 days and the Weight change (L1210 [6]) was -4.8 g. The Ratio (L1210 [7]) was 120%, the Ratio (L1210 [8]) was 109% and the MLS (L1210 [9]) was 11 days. It also gave a Weight change (Mus musculus [10]) of -5.5 g, a Log net cell kill (Mus musculus [11]) of -0.4 and a T/C (Mus musculus [12]) of 261%. The Survivors (Mus musculus [13]) was 0, the MLS (Mus musculus [14]) was 19.3 days and the MLS (L1210 [15]) was 16 days. The Weight change (Mus musculus [16]) was -5.1 g and the Weight change (L1210 [17]) was -1.9 g.

Work on [Pt(cis-1,4-dach)CL2] yielded a Survivors (Mus musculus [18]) of 21 days, a Weight change (Mus musculus [19]) of -2.2 g and a Weight change (L1210 [20]) of -4.8 g. The T-C (Mus musculus [21]) was 13.5 days, the Ratio (L1210 [22]) was 203% and the Log net cell kill (Colon carcinoma cell) was -0.4. It also gave a Ratio (L1210 [23]) of 229%, a Weight change (Mus musculus [24]) of -2.6 g and a Weight change (Mus musculus [25]) of -4.2 g. The T-C (Mus musculus [26]) was 3.8 days, the Weight change (L1210 [27]) was 0.6 g and the Ratio (L1210 [28]) was 217%. It also gave an MLS (L1210 [29]) of 21.3 days, a T/C (Mus musculus [30]) of 225% and a Weight change (Mus musculus [31]) of -5.2 g. For the same substance, the 60-day survivors (Mus musculus [32]) was 0 and the Ratio (L1210 [33]) was 167%.
